Data as given in PMC7610571 (Nature chemical biology, 2020).

Columns and labels:
NUDT15 [1] = settings: read-out: Km of NUDT15 for 6-thio-dGTP; cited from earlier work
NB4 and HL-60 cells = assay: Thiopurine/TH1760 dose-matrix, resazurin viability; format: cell-based, human; settings: combined with 6-TG or 6-MP, dose-dependent
In short: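 NB4 and HL-60 cells treated with a dose matrix of 6-TG or 6-MP combined with test compound (pre-treatment 3 h). Resazurin read-out four days after treatment (544/590 nm), viability normalised to DMSO controls. Relative viabilities used for EC50 fitting and SynergyFinder synergy scores. Knockdown matrix in NB4 shRNA lines: 96 h, n=2.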

NUDT15 [2] = biological target: T1, NUDT15 (Homo sapiens, UniProt Q9NV35); assay: Differential scanning fluorimetry; format: binding; settings: over the DMSO control, dose-dependent
T1 sequence (Q9NV35 1-164): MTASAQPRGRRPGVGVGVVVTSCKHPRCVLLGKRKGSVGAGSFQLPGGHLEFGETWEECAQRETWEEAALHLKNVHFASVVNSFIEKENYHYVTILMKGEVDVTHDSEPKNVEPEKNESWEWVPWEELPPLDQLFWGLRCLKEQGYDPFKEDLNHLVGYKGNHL

NUDT15 [3] = biological target: T1, NUDT15; assay: Enzyme-coupled malachite green; format: biochemical; settings: MG assay
In short: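 Excess E. coli pyrophosphatase (0.4 U/mL) added for 20 min, then malachite green for 15 min; A630 read. Buffer-only wells served as the full-inhibition control. Two experiments, each in duplicate.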

NB4 cells = assay: Alkaline comet assay; format: cell-based, human; settings: NB4, 10 μM TH1760 + 6-TG, 48 h
NUDT15 [4] = biological target: T1, NUDT15; assay: PPiLight inorganic pyrophosphate assay, 6-thio-dGTPase activity; format: biochemical
In short: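 6-thio-dGTPase activity of 10 nM NUDT15 in 100 mM Tris acetate pH 7.5, 40 mM NaCl, 100 mM Mg acetate, 1 mM DTT, with 2.5 μM 6-thio-dGTP. Test-compound dilution series ran 13.3 μM–75 pM or 15 μM–2.2 nM, depending on compound. Shaken 30 min at 22 °C; formed PPi detected by PPiLight luminescence.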

[5] = tested on: BJ-RAS cells versus BJ-hTERT cells; assay: Resazurin viability assay, isogenic fibroblasts; format: cell-based, human

reduction of thiopurine EC50 values (NB4 and HL-60 cells)	increase of NUDT15 melting temperature (NUDT15 [2]) [°C]	improvement of potency compared to hit compound TH884 (NUDT15 [3])	potency improvement as compared to TH884 (NUDT15 [4])	Structure (SMILES)	Km (NUDT15 [1]) [µM]	6-TG-induced DNA damage (comet tail moment) (NB4 cells)	sensitization to 6-TG, tumorigenic versus non-transformed cells [5]
				Nc1nc2c(ncn2[C@H]2C[C@H](O)[C@@H](COP(=O)(O)OP(=O)(O)OP(=O)(O)O)O2)c(=S)[nH]1 [Compound 6-thio-dGTP, 6-thio-dGTP]	2		
~ 10 fold	> 10	more than 200 fold	over 200 fold	O=C(c1ccc2[nH]ccc2c1)N1CCN(S(=O)(=O)c2ccc3[nH]c(=O)oc3c2)CC1 [Compound 18]		potentiated 6-TG-induced DNA damage in NB4 cells	preferentially sensitized BJ-RAS cells to 6-TG versus their non-transformed counterpart BJ-hTERT cells
